In ChEMBL document CHEMBL1138835, “Inhibitors of multiple mutants of Plasmodium falciparum dihydrofolate reductase and their antimalarial activities” (J Med Chem, 2004):

What was measured:
[1] = molecular target: Bifunctional dihydrofolate reductase-thymidylate synthase (Plasmodium falciparum K1) (UniProt P13922); experiment: Ratio of binding affinity for mutant (N51I+C59R+S108N) to that of wild type dihydrofolate reductase
How it was run: (§1)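 Each ratio is Ki for the mutant PfDHFR divided by Ki for wild-type PfDHFR. The recombinant enzymes were expressed in E. coli BL21(DE3)pLysS and purified on methotrexate-Sepharose. Ki was derived assuming inhibitors compete with substrate binding.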

[2] = molecular target: Bifunctional dihydrofolate reductase-thymidylate synthase (Plasmodium falciparum K1, UniProt P13922); experiment: Binding affinity towards wild-type dihydrofolate reductase of Plasmodium falciparum.
[3] = molecular target: Bifunctional dihydrofolate reductase-thymidylate synthase (Plasmodium falciparum K1, UniProt P13922, C59R/I164L/N51I/S108N); experiment: Binding affinity towards mutant dihydrofolate reductase (N51I+C59R+S108N+I164L DHFR) of Plasmodium falciparum
[4] = tested on: Bifunctional dihydrofolate reductase-thymidylate synthase (Plasmodium falciparum K1), P13922 [UNDEFINED MUTATION]; experiment: Ratio of binding affinity for mutant (C59R+S108N+I164L) to that of wild type dihydrofolate reductase; how it was run: as §1
[5] = tested on: Bifunctional dihydrofolate reductase-thymidylate synthase (Plasmodium falciparum K1), P13922 [UNDEFINED MUTATION]; experiment: Ratio of binding affinity for mutant (N51I+C59R+S108N+I164L) to that of wild type dihydrofolate reductase; how it was run: as §1
[6] = molecular target: Bifunctional dihydrofolate reductase-thymidylate synthase (Plasmodium falciparum K1, UniProt P13922, C59R/N51I/S108N); experiment: Binding affinity towards mutant dihydrofolate reductase (N51I+C59R+S108N DHFR) of Plasmodium falciparum
[7] = molecular target: Bifunctional dihydrofolate reductase-thymidylate synthase (Plasmodium falciparum K1, UniProt P13922, C59R/I164L/S108N); experiment: Binding affinity towards mutant dihydrofolate reductase (C59R+S108N+I164L DHFR) of Plasmodium falciparum
BC [8] = experiment: Relative antiplasmodial activity to cytotoxicity in Plasmodium falciparum TM4/8.2 infected BC cells; format: functional
KB [9] = experiment: Relative antiplasmodial activity to cytotoxicity in Plasmodium falciparum Csl-2 infected KB cells; format: functional
Vero [10] = experiment: Relative antiplasmodial activity to cytotoxicity in Plasmodium falciparum V1/S infected Vero cells; format: functional
BC [11] = experiment: In vitro cytotoxicity against BC cell line.; settings: Homo sapiens
Vero [12] = experiment: In vitro cytotoxicity against Plasmodium falciparum infected vero cell line.; format: functional, cell-based; settings: Chlorocebus sabaeus
How it was run: (§2)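 Cytotoxicity (IC50, μM) run against three mammalian lines: Vero (African green monkey kidney fibroblasts), KB (human epidermoid carcinoma) and BC (human breast cancer). Testing followed the Skehan et al. protocol.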

BC [13] = experiment: Relative antiplasmodial activity to cytotoxicity in Plasmodium falciparum Csl-2 infected BC cells; format: functional
Vero [14] = experiment: Relative antiplasmodial activity to cytotoxicity in Plasmodium falciparum Csl-2 infected Vero cells; format: functional
Vero [15] = experiment: Relative antiplasmodial activity to cytotoxicity in Plasmodium falciparum TM4/8.2 infected Vero cells; format: functional
KB [16] = experiment: In vitro cytotoxicity against Plasmodium falciparum infected KB cell line; format: functional, cell-based; settings: Homo sapiens; how it was run: as §2
[17] = tested on: Bifunctional dihydrofolate reductase-thymidylate synthase (Plasmodium falciparum K1), P13922 [UNDEFINED MUTATION]; experiment: Ratio of binding affinity for mutant (A16V+S108T) to that of wild type dihydrofolate reductase; how it was run: as §1
[18] = molecular target: Bifunctional dihydrofolate reductase-thymidylate synthase (Plasmodium falciparum K1, UniProt P13922, A16V/S108T); experiment: Binding affinity towards mutant dihydrofolate reductase (A16V+S108T DHFR) of Plasmodium falciparum.
KB [19] = experiment: Relative antiplasmodial activity to cytotoxicity in Plasmodium falciparum V1/S infected KB cells; format: functional
KB [20] = experiment: Relative antiplasmodial activity to cytotoxicity in Plasmodium falciparum TM4/8.2 infected KB cells; format: functional

Bifunctional dihydrofolate reductase-thymidylate synthase (Plasmodium falciparum K1, UniProt P13922, A16V/S108T), sequence (P13922 whole entry, looked up, stated change not applied): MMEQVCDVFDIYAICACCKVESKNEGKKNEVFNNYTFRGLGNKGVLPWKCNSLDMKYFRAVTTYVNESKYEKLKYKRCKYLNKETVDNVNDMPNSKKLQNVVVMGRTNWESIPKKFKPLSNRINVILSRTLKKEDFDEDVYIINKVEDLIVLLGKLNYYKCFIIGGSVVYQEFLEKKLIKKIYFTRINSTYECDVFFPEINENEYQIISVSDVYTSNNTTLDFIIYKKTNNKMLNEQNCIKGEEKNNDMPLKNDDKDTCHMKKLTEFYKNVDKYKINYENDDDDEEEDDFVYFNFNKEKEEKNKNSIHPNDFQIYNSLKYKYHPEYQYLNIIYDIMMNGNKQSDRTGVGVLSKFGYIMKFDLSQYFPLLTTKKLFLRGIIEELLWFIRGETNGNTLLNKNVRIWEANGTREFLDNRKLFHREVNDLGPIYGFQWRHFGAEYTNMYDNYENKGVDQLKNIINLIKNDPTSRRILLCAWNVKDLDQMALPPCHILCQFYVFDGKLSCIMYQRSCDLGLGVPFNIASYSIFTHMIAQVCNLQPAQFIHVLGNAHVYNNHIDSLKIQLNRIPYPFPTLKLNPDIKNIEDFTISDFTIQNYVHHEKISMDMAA
Bifunctional dihydrofolate reductase-thymidylate synthase (Plasmodium falciparum K1, UniProt P13922), sequence (P13922 whole entry): as the sequence (P13922 whole entry, looked up, stated change not applied) above
Bifunctional dihydrofolate reductase-thymidylate synthase (Plasmodium falciparum K1, UniProt P13922, C59R/I164L/S108N), sequence (P13922 whole entry, looked up, stated change not applied): as above
Bifunctional dihydrofolate reductase-thymidylate synthase (Plasmodium falciparum K1, UniProt P13922, C59R/N51I/S108N), sequence (P13922 whole entry, looked up, stated change not applied): as above
Bifunctional dihydrofolate reductase-thymidylate synthase (Plasmodium falciparum K1, UniProt P13922, C59R/I164L/N51I/S108N), sequence (P13922 whole entry, looked up, stated change not applied): as above
Bifunctional dihydrofolate reductase-thymidylate synthase (Plasmodium falciparum K1), sequence (P13922 whole entry, looked up): as the sequence (P13922 whole entry, looked up, stated change not applied) above
Bifunctional dihydrofolate reductase-thymidylate synthase (Plasmodium falciparum K1), P13922 [UNDEFINED MUTATION], sequence (P13922 whole entry, looked up, stated change not applied): as above

Structure (SMILES)	Ratio [1]	Ki [2]	Ki [3]	Ratio [4]	Ratio [5]	Ki [6]	Ki [7]	Safety ratio (BC [8])	Safety ratio (KB [9])	Safety ratio (Vero [10])	IC50 (BC [11])	IC50 (Vero [12])	Safety ratio (BC [13])	Safety ratio (Vero [14])	Safety ratio (Vero [15])	IC50 (KB [16])	Ratio [17]	Ki [18]	Safety ratio (KB [19])	Safety ratio (KB [20])
COC(=O)CCCc1nc(N)nc(N)c1-c1ccc(Cl)cc1	97.7	0.3 nM	360 nM	483	1200	29.3 nM	145 nM	–	–	–	–	–	–	–	–	–	–	–	–	–
CCc1nc(N)nc(N)c1-c1ccc(Cl)c(Cl)c1 [ETOPRINE]	3.1	1 nM	53 nM	41	53	3.1 nM	41 nM	–	–	–	–	–	–	–	–	–	–	–	–	–
Nc1nc(N)c(-c2ccc(Cl)cc2)c(CCCc2ccccc2)n1	21.6	0.7 nM	170 nM	90	243	15.1 nM	63 nM	–	–	–	–	–	–	–	–	–	–	–	–	–
COC(=O)CCCc1nc(N)nc(N)c1-c1cccc(Cl)c1	1.5	0.5 nM	2.7 nM	3.6	5.4	0.77 nM	1.8 nM	–	–	–	–	–	–	–	–	–	–	–	–	–
COC(=O)CCCc1nc(N)nc(N)c1-c1ccccc1	5.5	0.6 nM	24 nM	25	40	3.3 nM	15 nM	–	–	–	–	–	–	–	–	–	–	–	–	–
CCc1nc(N)nc(N)c1-c1ccc2c(c1)OCO2	7.5	1.1 nM	269 nM	110	244	8.3 nM	121 nM	–	–	–	–	–	–	–	–	–	–	–	–	–
NC1=NC(c2cccc(Oc3ccc(Cl)cc3)c2)N(c2ccc(Cl)cc2)C(N)=N1 (configuration not stated)	61.1	–	121 nM	108	86.4	85.5 nM	151 nM	2.5	1	8.2	7000 nM	31000 nM	1.8	7.8	11.1	4000 nM	5.4	7.5 nM	1.1	1.4
CCCCCCCC1N=C(N)N=C(N)N1c1cccc(Cl)c1 (configuration not stated)	0.4	–	0.8 nM	0.1	0.3	1 nM	0.3 nM	45	7.1	>20	1800 nM	> 50000 nM	12.9	>357	>1250	1000 nM	1.4	3.8 nM	0.4	25
CCCCCCC1(C)N=C(N)N=C(N)N1c1cccc(Cl)c1 (configuration not stated)	2.3	–	15.9 nM	5	6.58	5.5 nM	12.1 nM	36.7	8.2	71.9	2200 nM	230000 nM	4.5	469	3833	4000 nM	41.9	101 nM	1.3	66.7
CCCC1(C)N=C(N)N=C(N)N1c1cccc(Cl)c1 (configuration not stated)	2.1	–	39.4 nM	7.2	8.53	9.7 nM	33.1 nM	356	379	454	64000 nM	> 500000 nM	221	>1724	>2778	110000 nM	102	471 nM	1.1	611
NC1=NC(c2cccc(Oc3ccccc3)c2)N(c2cccc(Cl)c2)C(N)=N1 (configuration not stated)	2.3	–	5.8 nM	2.7	5.3	2.5 nM	3 nM	3.8	1.2	>13.9	8400 nM	> 50000 nM	2.5	>14.7	>22.7	4000 nM	2.3	2.5 nM	1.1	1.8
NC1=NC(c2cccc(Oc3cc(Cl)cc(Cl)c3)c2)N(c2cccc(Cl)c2)C(N)=N1 (configuration not stated)	0.6	–	2.7 nM	0.3	1.5	1 nM	0.6 nM	1.8	1.5	7.2	10000 nM	28000 nM	2.6	7.2	5.1	6000 nM	2.6	4.7 nM	1.5	1.1
NC1=NC(c2cccc(OCCCOc3cc(Cl)c(Cl)cc3Cl)c2)N(c2cccc(Cl)c2)C(N)=N1 (configuration not stated)	0.5	–	4.5 nM	0.6	1.1	2 nM	2.2 nM	3.3	1.3	2.1	10000 nM	18000 nM	1.9	3.5	6	7000 nM	0.7	2.6 nM	0.8	2.3
NC1=NC(c2ccc(Oc3ccccc3)cc2)N(c2cccc(Cl)c2)C(N)=N1 (configuration not stated)	1.2	–	1.3 nM	0.5	1.9	0.9 nM	0.3 nM	8.3	1.2	>15.2	5300 nM	> 50000 nM	1.6	>15.2	>76.9	4000 nM	3.9	2.7 nM	1.2	6.2
NC1=NC(c2cccc(Oc3ccc(Cl)cc3)c2)N(c2cccc(Cl)c2)C(N)=N1 (configuration not stated)	1.5	–	8 nM	3.9	6.1	1.9 nM	5.1 nM	2.6	2.3	9.7	10000 nM	31000 nM	3.2	10	7.9	7000 nM	2.7	3.5 nM	2.2	1.8
CCc1nc(N)nc(N)c1-c1ccc(C)cc1	17.2	0.4 nM	284 nM	220	710	6.9 nM	88 nM	–	–	–	–	–	–	–	–	–	–	–	–	–
Cc1nc(N)nc(N)c1-c1cccc(Cl)c1	3.4	1.9 nM	14 nM	5.2	7.4	6.5 nM	9.8 nM	–	–	–	–	–	–	–	–	–	–	–	–	–
